Data set [1] deals with Mus musculus. Description: Maximal metrazole seizures was determined for the inhibition of hind limb tonus in mouse 1 hr after po dosing. In kind it is functional. The note with it: Hindlimb. An outline of the steps: (§1)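 Oral dosing, with seizures assessed 1 h later. The endpoint is inhibition of hind limb tonus, expressed as ED50 in mg/kg po.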
The subject of data set [2] is Mus musculus. Kind of data set: Maximal electroshock seizures was determined for the inhibition of hind limb tonus in mouse by 1 hr after po dose. The note with it: Hindlimb. It counts as functional. The gist of the method:
as §1
A general note: In the maximal electroshock model the usual endpoint is tonic extension of the hind limbs.

A short description of data set [3]: Tested for the neurotoxicity in mouse rotarod test was reported 1 hr after po dosing. It counts as toxicity, organism-based. The note with it: in vivo. An outline of the steps:
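Trained mice were placed on a rotating rod 1 h after oral dosing. TD50 (mg/kg) is the dose at which 50% of animals fall off the rod, reported with its range.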
A general note: In the rotarod test animals must keep their balance on a rotating rod.

The subject of the next data set is Rattus norvegicus. Description: Maximal electroshock seizures determined for the inhibition of hind limb tonus in rat 1 hr after po dosing. The note with it: Hindlimb. In kind it is functional. The gist of the method:
as §1

A short description of data set [4]: Tested for the neurotoxicity in mouse rotarod test was reported 2 hr after po dosing. In kind it is toxicity, organism-based. The note with it: in vivo.

A value given as a limit tells only on which side of the number the result lay.

Usually ED50 stands for the midpoint of the dose-response relation. Read a high ED50 as weaker potency. In the case of `CN(C1=NCCN1)c1nnc(-c2ccccc2C(F)(F)F)s1`, the ED50 with Mus musculus [1] and in the data set with Mus musculus [2] was over 100 mg/kg in each case.
Turning to `FC(F)(F)c1ccccc1-c1nnc(NC2=NCCN2)s1`, the ED50 in the data set on Mus musculus [1] and in the data set on Mus musculus [2] was over 100 mg/kg throughout.
In general, TD50 refers to the dose at which the toxic effect under study appears in half of the subjects. Low readings indicate greater toxicity, high ones lower toxicity. In data set [3], `C/N=C(\N)Nc1nnc(-c2ccccc2C(F)(F)F)s1` gave a TD50 at 1 h of over 400 mg/kg. Further, the ED50 in the data set with Mus musculus [1] amounted to 44 mg/kg; with Mus musculus [2], 49 mg/kg.
`CCCC/N=C(\N)Nc1nnc(-c2ccccc2C(F)(F)F)s1`: the values for the ED50 with Mus musculus [1] and with Mus musculus [2] were 225 mg/kg and 142 mg/kg, respectively.
For `N=C(N)Nc1nnc(-c2ccccc2C(F)(F)F)s1`, the TD50 at 1 h in data set [3] came out at 384 mg/kg. Besides, the ED50 with Mus musculus [1] is 45 mg/kg; in the data set on Rattus norvegicus, 22 mg/kg; with Mus musculus [2] it was 27 mg/kg.
On to `CN(C)CCC/N=C(\N)Nc1nnc(-c2ccccc2C(F)(F)F)s1`, for which the 50% effective dose (ED50) with Mus musculus [1] and in the data set with Mus musculus [2] was over 100 mg/kg throughout.
Turning to `COCCC/N=C(\N)Nc1nnc(-c2ccccc2C(F)(F)F)s1`, the results for the ED50 with Mus musculus [1] and in the data set on Mus musculus [2] were 78 mg/kg and over 100 mg/kg, respectively.
In the same order, the values of `N=C(NCc1ccccc1)Nc1nnc(-c2ccccc2C(F)(F)F)s1` are over 100 mg/kg and over 100 mg/kg.
Regarding `CN(N)c1nnc(-c2ccc(-c3ccccc3)cc2)s1`, the ED50 in the data set with Mus musculus [1] came out at 27 mg/kg; in the data set with Rattus norvegicus it was 16 mg/kg; in the data set on Mus musculus [2] it was 18 mg/kg. The compound also had a TD50 at 2 h in data set [4] of over 1000 mg/kg.
Regarding `NC(=O)N1c2ccccc2C=Cc2ccccc21` [CARBAMAZEPINE], the ED50 in the data set on Mus musculus [1] was 11 mg/kg; in the data set with Rattus norvegicus, 4 mg/kg; in the data set with Mus musculus [2] it was 20 mg/kg.
`CCC1(c2ccccc2)C(=O)NC(=O)NC1=O` [PHENOBARBITAL]: the median effective dose (ED50) in the data set with Mus musculus [1] was found to be 4 mg/kg; in the data set with Rattus norvegicus it was 9 mg/kg; in the data set with Mus musculus [2], 12 mg/kg.
The matching figures for `O=C1NC(=O)C(c2ccccc2)(c2ccccc2)N1` [PHENYTOIN]: 8 mg/kg, 14 mg/kg and 8 mg/kg.

These data come from ChEMBL document CHEMBL1123753, “Substituted 1,3,4-thiadiazoles with anticonvulsant activity. 3. Guanidines” (J Med Chem, 1987).
